Reference: ChEMBL document CHEMBL5131562, “1,3-Dioxane-Linked Novel Bacterial Topoisomerase Inhibitors: Expanding Structural Diversity and the Antibacterial Spectrum” (ACS Med Chem Lett, 2022)
Values after ≈ are worked out from the molar mass of the structure shown.

Biological target: Voltage-gated inwardly rectifying potassium channel KCNH2 (Homo sapiens, UniProt Q12809)
Assay: Inhibition of hERG cardiac ion channel
Format: toxicity
Conditions: not given
Method in brief: (§1)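 hERG channel inhibition was run by a contract lab. […] Determinations were made in duplicate or triplicate (n = 2 or 3).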

Compound	IC50 [µM]
COc1ccc2ncc(F)c(C[C@H](O)[C@H]3OC[C@H](NC(=O)c4ccc5c(n4)NC(=O)CS5)CO3)c2n1	> 100
O=c1ccc2ncc(F)c3c2n1CC3C[C@H]1OC[C@H](NCc2cc3c(nn2)OCCS3)CO1 (some centres not stated)	> 200

Test system: Staphylococcus aureus
Assay: Antibacterial activity against cystic fibrosis isolate Staphylococcus aureus by CLSI method
Format: functional
Conditions: not given

Compound	MIC [µg/mL]
COc1ccc2ncc(F)c(C[C@H](O)[C@H]3OC[C@H](NC(=O)c4ccc5c(n4)NC(=O)CS5)CO3)c2n1	≤ 0.06
O=c1ccc2ncc(F)c3c2n1CC3C[C@H]1OC[C@H](NCc2cc3c(nn2)OCCS3)CO1 (some centres not stated)	2 (≈ 4.24 µM)

Test system: Staphylococcus aureus
Assay: Antibacterial activity against Staphylococcus aureus ATCC 29213 by CLSI method
Format: functional
Conditions: not given

Compound	MIC [µg/mL]
COc1ccc2ncc(F)c(C[C@H](O)[C@H]3OC[C@H](NC(=O)c4ccc5c(n4)NC(=O)CS5)CO3)c2n1	0.06 (≈ 0.116 µM)
O=c1ccc2ncc(F)c3c2n1CC3C[C@H]1OC[C@H](NCc2cc3c(nn2)OCCS3)CO1 (some centres not stated)	2 (≈ 4.24 µM)

Test system: Staphylococcus aureus
Assay: Antibacterial activity against methicillin-resistant Staphylococcus aureus USA300 by CLSI method
Format: functional
Conditions: not given

Compound	MIC [µg/mL]
COc1ccc2ncc(F)c(C[C@H](O)[C@H]3OC[C@H](NC(=O)c4ccc5c(n4)NC(=O)CS5)CO3)c2n1	≤ 0.06
O=c1ccc2ncc(F)c3c2n1CC3C[C@H]1OC[C@H](NCc2cc3c(nn2)OCCS3)CO1 (some centres not stated)	4 (≈ 8.48 µM)

Test system: Staphylococcus aureus
Assay: Antibacterial activity against Staphylococcus aureus 3527 by CLSI method
Format: functional
Conditions: not given

Compound	MIC [µg/mL]
COc1ccc2ncc(F)c(C[C@H](O)[C@H]3OC[C@H](NC(=O)c4ccc5c(n4)NC(=O)CS5)CO3)c2n1	≤ 0.06
O=c1ccc2ncc(F)c3c2n1CC3C[C@H]1OC[C@H](NCc2cc3c(nn2)OCCS3)CO1 (some centres not stated)	4 (≈ 8.48 µM)

Test system: Staphylococcus aureus
Assay: Antibacterial activity against Staphylococcus aureus harbouring GyrA D83N mutant by CLSI method
Format: functional
Conditions: not given

Compound	MIC [µg/mL]
COc1ccc2ncc(F)c(C[C@H](O)[C@H]3OC[C@H](NC(=O)c4ccc5c(n4)NC(=O)CS5)CO3)c2n1	0.25 (≈ 0.485 µM)
O=c1ccc2ncc(F)c3c2n1CC3C[C@H]1OC[C@H](NCc2cc3c(nn2)OCCS3)CO1 (some centres not stated)	> 8

Biological target: DNA gyrase (Staphylococcus aureus, UniProt P0A0K8+P20831)
Assay: Inhibition of Staphylococcus aureus DNA gyrase supercoiling activity incubated for 25 min by ethidium bromide/bromophenol blue staining based agarose gel electrophoresis analysis
Format: protein-complex assay
Conditions: not given

Compound	IC50 [µM]
COc1ccc2ncc(F)c(C[C@H](O)[C@H]3OC[C@H](NC(=O)c4ccc5c(n4)NC(=O)CS5)CO3)c2n1	0.15
O=c1ccc2ncc(F)c3c2n1CC3C[C@H]1OC[C@H](NCc2cc3c(nn2)OCCS3)CO1 (some centres not stated)	1.8

Biological target: Topoisomerase IV (Staphylococcus aureus, UniProt P0C1S7+P0C1U9)
Assay: Inhibition of Staphylococcus aureus DNA topoisomerase 4 decatenation activity using kDNA as substrate incubated for 10 to 20 min by ethidium bromide/bromophenol blue staining based agarose gel electrophoresis analysis
Format: protein-complex assay
Conditions: not given

Compound	IC50 [µM]
COc1ccc2ncc(F)c(C[C@H](O)[C@H]3OC[C@H](NC(=O)c4ccc5c(n4)NC(=O)CS5)CO3)c2n1	0.42
O=c1ccc2ncc(F)c3c2n1CC3C[C@H]1OC[C@H](NCc2cc3c(nn2)OCCS3)CO1 (some centres not stated)	10

Test system: Staphylococcus aureus
Assay: Selectivity ratio of IC50 for inhibition of Staphylococcus aureus DNA topoisomerase 4 decatenation activity to IC50 for inhibition of Staphylococcus aureus DNA gyrase supercoiling activity
Conditions: not given

Compound	Ratio IC50
COc1ccc2ncc(F)c(C[C@H](O)[C@H]3OC[C@H](NC(=O)c4ccc5c(n4)NC(=O)CS5)CO3)c2n1	2.8
O=c1ccc2ncc(F)c3c2n1CC3C[C@H]1OC[C@H](NCc2cc3c(nn2)OCCS3)CO1 (some centres not stated)	5.6

Test system: Neisseria gonorrhoeae
Assay: Antimicrobial activity against Neisseria gonorrhoeae G strain harbouring type 2 topoisomerase GyrA S91F and ParE G410V mutant incubated for 20 to 24 hrs by CLSI protocol based broth microdilution method
Format: functional
Conditions: time 20-24 hrs

Compound	MIC [µg/mL]
COc1ccc2ncc(F)c(C[C@H](O)[C@H]3OC[C@H](NC(=O)c4ccc5c(n4)NC(=O)CS5)CO3)c2n1	0.12 (≈ 0.233 µM)
O=c1ccc2ncc(F)c3c2n1CC3C[C@H]1OC[C@H](NCc2cc3c(nn2)OCCS3)CO1 (some centres not stated)	> 32

Test system: Neisseria gonorrhoeae
Assay: Antimicrobial activity against wild type Neisseria gonorrhoeae ATCC 49226 incubated for 20 to 24 hrs by CLSI protocol based broth microdilution method
Format: functional
Conditions: time 20-24 hrs

Compound	MIC [µg/mL]
COc1ccc2ncc(F)c(C[C@H](O)[C@H]3OC[C@H](NC(=O)c4ccc5c(n4)NC(=O)CS5)CO3)c2n1	≤ 0.015
O=c1ccc2ncc(F)c3c2n1CC3C[C@H]1OC[C@H](NCc2cc3c(nn2)OCCS3)CO1 (some centres not stated)	32 (≈ 67.9 µM)

Test system: Neisseria gonorrhoeae
Assay: Antimicrobial activity against wild type Neisseria gonorrhoeae F strain incubated for 20 to 24 hrs by CLSI protocol based broth microdilution method
Format: functional
Conditions: time 20-24 hrs

Compound	MIC [µg/mL]
COc1ccc2ncc(F)c(C[C@H](O)[C@H]3OC[C@H](NC(=O)c4ccc5c(n4)NC(=O)CS5)CO3)c2n1	≤ 0.015
O=c1ccc2ncc(F)c3c2n1CC3C[C@H]1OC[C@H](NCc2cc3c(nn2)OCCS3)CO1 (some centres not stated)	8 (≈ 17 µM)

Test system: Neisseria gonorrhoeae
Assay: Antimicrobial activity against Neisseria gonorrhoeae K strain harbouring type 2 topoisomerase GyrA S91F, D95N and ParC S87R, S88P mutant incubated for 20 to 24 hrs by CLSI protocol based broth microdilution method
Format: functional
Conditions: time 20-24 hrs

Compound	MIC [µg/mL]
COc1ccc2ncc(F)c(C[C@H](O)[C@H]3OC[C@H](NC(=O)c4ccc5c(n4)NC(=O)CS5)CO3)c2n1	≤ 0.015
O=c1ccc2ncc(F)c3c2n1CC3C[C@H]1OC[C@H](NCc2cc3c(nn2)OCCS3)CO1 (some centres not stated)	32 (≈ 67.9 µM)

Test system: Neisseria gonorrhoeae
Assay: Antimicrobial activity against wild type Neisseria gonorrhoeae O strain incubated for 20 to 24 hrs by CLSI protocol based broth microdilution method
Format: functional
Conditions: time 20-24 hrs

Compound	MIC [µg/mL]
COc1ccc2ncc(F)c(C[C@H](O)[C@H]3OC[C@H](NC(=O)c4ccc5c(n4)NC(=O)CS5)CO3)c2n1	≤ 0.015
O=c1ccc2ncc(F)c3c2n1CC3C[C@H]1OC[C@H](NCc2cc3c(nn2)OCCS3)CO1 (some centres not stated)	32 (≈ 67.9 µM)

Test system: Neisseria gonorrhoeae
Assay: Antimicrobial activity against wild type Neisseria gonorrhoeae P strain incubated for 20 to 24 hrs by CLSI protocol based broth microdilution method
Format: functional
Conditions: time 20-24 hrs

Compound	MIC [µg/mL]
COc1ccc2ncc(F)c(C[C@H](O)[C@H]3OC[C@H](NC(=O)c4ccc5c(n4)NC(=O)CS5)CO3)c2n1	≤ 0.015
O=c1ccc2ncc(F)c3c2n1CC3C[C@H]1OC[C@H](NCc2cc3c(nn2)OCCS3)CO1 (some centres not stated)	32 (≈ 67.9 µM)

Test system: Neisseria gonorrhoeae
Assay: Antimicrobial activity against wild type Neisseria gonorrhoeae V strain harbouring type 2 topoisomerase GyrA S91F, D95G and ParC S87R mutant incubated for 20 to 24 hrs by CLSI protocol based broth microdilution method
Format: functional
Conditions: time 20-24 hrs

Compound	MIC [µg/mL]
COc1ccc2ncc(F)c(C[C@H](O)[C@H]3OC[C@H](NC(=O)c4ccc5c(n4)NC(=O)CS5)CO3)c2n1	≤ 0.015
O=c1ccc2ncc(F)c3c2n1CC3C[C@H]1OC[C@H](NCc2cc3c(nn2)OCCS3)CO1 (some centres not stated)	4 (≈ 8.48 µM)

Test system: Neisseria gonorrhoeae
Assay: Antimicrobial activity against wild type Neisseria gonorrhoeae Y strain harbouring type 2 topoisomerase GyrA S91F, D95G and ParC S87R mutant incubated for 20 to 24 hrs by CLSI protocol based broth microdilution method
Format: functional
Conditions: time 20-24 hrs

Compound	MIC [µg/mL]
COc1ccc2ncc(F)c(C[C@H](O)[C@H]3OC[C@H](NC(=O)c4ccc5c(n4)NC(=O)CS5)CO3)c2n1	≤ 0.015
O=c1ccc2ncc(F)c3c2n1CC3C[C@H]1OC[C@H](NCc2cc3c(nn2)OCCS3)CO1 (some centres not stated)	8 (≈ 17 µM)

Test system: Neisseria gonorrhoeae
Assay: Antimicrobial activity against wild type Neisseria gonorrhoeae ATCC 49226 incubated for 20 hrs by agar dilution method
Format: functional
Conditions: not given

Compound	MIC [µg/mL]
COc1ccc2ncc(F)c(C[C@H](O)[C@H]3OC[C@H](NC(=O)c4ccc5c(n4)NC(=O)CS5)CO3)c2n1	0.12 (≈ 0.233 µM)

Test system: Neisseria gonorrhoeae
Assay: Antimicrobial activity against Neisseria gonorrhoeae G strain harbouring type 2 topoisomerase GyrA S91F and ParE G410V mutant incubated for 20 hrs by agar dilution method
Format: functional
Conditions: not given

Compound	MIC [µg/mL]
COc1ccc2ncc(F)c(C[C@H](O)[C@H]3OC[C@H](NC(=O)c4ccc5c(n4)NC(=O)CS5)CO3)c2n1	0.25 (≈ 0.485 µM)

Test system: Neisseria gonorrhoeae
Assay: Antimicrobial activity against Neisseria gonorrhoeae M strain harbouring type 2 topoisomerase GyrA S91F,D95G mutant incubated for 20 hrs by agar dilution method
Format: functional
Conditions: not given

Compound	MIC [µg/mL]
COc1ccc2ncc(F)c(C[C@H](O)[C@H]3OC[C@H](NC(=O)c4ccc5c(n4)NC(=O)CS5)CO3)c2n1	0.12 (≈ 0.233 µM)

Test system: Neisseria gonorrhoeae
Assay: Antimicrobial activity against Neisseria gonorrhoeae L strain harbouring type 2 topoisomerase GyrA S91F,D95N and ParC D86N,S88P mutant incubated for 20 hrs by agar dilution method
Format: functional
Conditions: not given

Compound	MIC [µg/mL]
COc1ccc2ncc(F)c(C[C@H](O)[C@H]3OC[C@H](NC(=O)c4ccc5c(n4)NC(=O)CS5)CO3)c2n1	0.5 (≈ 0.97 µM)

Test system: not listed separately
Assay: Metabolic stability in mouse liver microsomes assessed as half life
Format: ADME, Microsome
Conditions: not given

Compound	half-life [min]
COc1ccc2ncc(F)c(C[C@H](O)[C@H]3OC[C@H](NC(=O)c4ccc5c(n4)NC(=O)CS5)CO3)c2n1	5.42
O=c1ccc2ncc(F)c3c2n1CC3C[C@H]1OC[C@H](NCc2cc3c(nn2)OCCS3)CO1 (some centres not stated)	113

Biological target: hERG (KCNH2) (Homo sapiens, UniProt Q12809)
Assay: Inhibition of hERG cardiac ion channel at 200 uM relative to control
Format: toxicity
Conditions: not given
Method in brief: as §1

Compound	inhibition at 200 µM [%]
O=c1ccc2ncc(F)c3c2n1CC3C[C@H]1OC[C@H](NCc2cc3c(nn2)OCCS3)CO1 (some centres not stated)	23

Test system: not listed separately
Assay: Cytotoxicity activity against human K562 cells assessed as inhibition of cellular growth
Format: toxicity, cell-based
Conditions: not given
Method in brief: (§2)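 Human K562 leukemia cells were tested alongside K/VP.5, an etoposide-resistant clonal subline derived from them that has reduced levels of human topoisomerase IIα. Cell growth inhibition was expressed as an IC50.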

Compound	IC50 [µM]
COc1ccc2ncc(F)c(C[C@H](O)[C@H]3OC[C@H](NC(=O)c4ccc5c(n4)NC(=O)CS5)CO3)c2n1	7.5
O=c1ccc2ncc(F)c3c2n1CC3C[C@H]1OC[C@H](NCc2cc3c(nn2)OCCS3)CO1 (some centres not stated)	98

Test system: not listed separately
Assay: Cytotoxicity activity against human K/VP.5 cells assessed as inhibition of cellular growth
Format: toxicity, cell-based
Conditions: not given
Method in brief: as §2

Compound	IC50 [µM]
COc1ccc2ncc(F)c(C[C@H](O)[C@H]3OC[C@H](NC(=O)c4ccc5c(n4)NC(=O)CS5)CO3)c2n1	> 100
O=c1ccc2ncc(F)c3c2n1CC3C[C@H]1OC[C@H](NCc2cc3c(nn2)OCCS3)CO1 (some centres not stated)	197

Biological target: not listed separately
Assay: Inhibition of Neisseria gonorrhoeae DNA gyrase supercoiling activity incubated for 25 min by ethidium bromide/bromophenol blue staining based agarose gel electrophoresis analysis
Conditions: not given
Method in brief: (§3)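 The N. gonorrhoeae enzymes were assayed separately: supercoiling by DNA gyrase, and decatenation of kDNA by topoisomerase IV. Concentration–response data were collected over at least three independent experiments and summarized with standard deviation, and IC50 values were derived.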

Compound	IC50 [µM]
COc1ccc2ncc(F)c(C[C@H](O)[C@H]3OC[C@H](NC(=O)c4ccc5c(n4)NC(=O)CS5)CO3)c2n1	0.64

Biological target: not listed separately
Assay: Inhibition of Neisseria gonorrhoeae DNA topoisomerase 4 decatenation activity using kDNA as substrate incubated for 10 to 20 min by ethidium bromide/bromophenol blue staining based agarose gel electrophoresis analysis
Conditions: not given
Method in brief: as §3

Compound	IC50 [µM]
COc1ccc2ncc(F)c(C[C@H](O)[C@H]3OC[C@H](NC(=O)c4ccc5c(n4)NC(=O)CS5)CO3)c2n1	27
